In ChEMBL document CHEMBL1123799, “Cardiotonic agents. 1. Novel 8-aryl-substituted imidazo[1,2-a]- and -[1,5-a]pyridines and imidazo[1,5-a]pyridinones as potential positive inotropic agents” (J Med Chem, 1987):

What was measured:
Felis catus = species on record: Felis catus; test: Inotropic activity as dose required to cause 20% positive or negative change in contractile force of papillary muscle from cat; type: functional, Muscle tissue
Outline: (§1)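 Papillary muscle (<1 mm diameter, ≥3 mm long) held isometric at 35 °C in bicarbonate saline (pH 7.3-7.5, 95% O2/5% CO2). Muscles under 500 mg/mm² force discarded. Compounds in water added to the bath at 1:1000, with a 15-min wash between doses. Norepinephrine 10 μM added last as internal standard. Force normalized to cross-sectional area (weight/length). Mean of ≥3 determinations.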

Canis familiaris [1] = species on record: Canis familiaris; test: Electrophysiological activity as concentration causing 20 % increase in the functional refractory period of canine ventricular muscle.; design: species or system Canis lupus familiaris, Muscle tissue
Outline: (§2)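 Right-ventricle papillary muscle strips (5-6 mm × 1-2 mm) in a 3.5-mL bath, superfused with oxygenated saline at 36 ± 0.5 °C. Diastolic threshold set with 2 ms bipolar stimuli at 4000 ms cycle length. Paced at 4× threshold for 60 min. FRP found at 1000 ms cycle length with a premature S2 after every tenth S1 at shortening intervals. Various concentrations superfused, one compound per strip.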

Mustela putorius furo [2] = species on record: Mustela putorius furo; test: Inotropic activity as dose required to cause 20% positive or negative change in contractile force of papillary muscle from ferret; type: functional, Muscle tissue; outline: as §1
[3] = Ability to inhibit canine cardiac cAMP phosphodiesterase III
Outline: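 Crude enzyme from dog cardiac muscle homogenate, taken by differential centrifugation between 700g and 165000g. Assay at 37 °C with 10^-6 M cAMP plus [3H]cAMP (10^5 cpm/mL), 40 mM Tris pH 8.0, 10 mM MgCl2, 2.5 mM mercaptoethanol, 0.05 mg/mL BSA and 0.1 mg/mL enzyme. AMP and cAMP separated by PEI-cellulose ion-exchange TLC and counted by scintillation. Triplicate, up to 100 μM.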

Mustela putorius furo [4] = species on record: Mustela putorius furo; test: Inotropic activity as dose required to cause 20% positive or negative change in contractile force of papillary muscle from ferret
Canis familiaris [5] = species on record: Canis familiaris; test: Electrophysiological activity as concentration of the drug causing 20 % increase in the functional refractory period of canine ventricular muscle.; design: species or system Canis lupus familiaris, Muscle tissue; outline: as §2

SMILES | CF C20 (Felis catus) [µM] | FRP C20 (Canis familiaris [1]) [µM] | also measured
Nc1ccc(C2=CCCn3ccnc32)cc1 | -5 | – | –
COC(=O)c1nc(O)n2cccc(-c3ccc(-n4ccnc4C)cc3)c12 | 30 | – | –
Oc1ccc(-c2cccn3ccnc23)cc1 | 15 | -18 | –
Cc1ncc2c(-c3ccccc3)cccn12 | – | – | CF C20 (Mustela putorius furo [2]): -20 µM
CSc1ccc(C(=O)c2[nH]c(=O)[nH]c2C)cc1 [ENOXIMONE] | 3 | – | –
CCc1nccn1-c1ccc(C2=CCCn3c2cnc3CC)cc1 | 0.8 | 9 | –
CCOc1ccc(C2=CCCn3c2cnc3C)cc1 | 20 | 30 | –
CCOc1ccc(-c2cccn3c(C)ncc23)cc1 | -100 | – | –
Cc1ncc2n1CCC=C2c1ccccc1 | 10 | – | –
Cc1nccn1-c1ccc(-c2cccn3c(C)ncc23)cc1 | 13 | 80 | IC50 [3]: 65 µM
Cc1ccc(-c2cccn3c(O)ncc23)cc1 | 6 | – | –
CS(=O)(=O)Nc1ccc(-c2cccn3ccnc23)cc1 | 10 | 50 | IC50 [3]: > 1000 µM
Cc1ncc2n1CCC=C2c1ccc(NS(C)(=O)=O)cc1 | 2 | 10 | –
Cc1ncc2n1CCCC2c1ccc(NS(C)(=O)=O)cc1 (configuration not stated) | – | 80 | CF C20 (Mustela putorius furo [2]): 0.8 µM
CCOC(=O)c1nc(O)n2cccc(-c3ccccc3)c12 | – | – | CF C20 (Mustela putorius furo [4]): -10 µM
Cc1ncc2n1CCC=C2c1ccc(-n2ccnc2)cc1 | 9 | 14 | –
c1ccc(-c2cccn3ccnc23)cc1 | 1 | 10 | –
Cc1ncc2n1CCC=C2c1ccc(O)cc1 | 30 | 100 | –
C1=C(c2ccccc2)c2nccn2CC1 | -15 | – | –
Cc1nccn1-c1ccc(-c2cccn3c(C)nc(Br)c23)cc1 | 1 | – | IC50 [3]: 30 µM; FRP C20 (Canis familiaris [5]): 17 µM
c1cc(-c2ccc(-n3ccnc3)cc2)c2nccn2c1 | 30 | – | IC50 [3]: 220 µM
Nc1ccc(-c2cccn3ccnc23)cc1 | 15 | – | –
CC(=O)Nc1ccc(C2=CCCn3c2cnc3C)cc1 | 10 | 40 | –
COC(=O)c1nc(O)n2cccc(-c3ccc(C)cc3)c12 | -40 | – | –
C1=C(c2ccc(-n3ccnc3)cc2)c2nccn2CC1 | 29 | 100 | IC50 [3]: 550 µM
CCCCNC(=O)NC1CCN(c2ncnc3cc(OC)c(OC)cc23)CC1 [BUQUINERAN] | – | – | CF C20 (Mustela putorius furo [2]): 7 µM
Cc1nccn1-c1ccc(C2=CCCn3c2cnc3C)cc1 | 5 | 5 | IC50 [3]: 150 µM
